Our source for the Activity and Ki values is ChEMBL document CHEMBL1157909, “Targeting multiple chorismate-utilizing enzymes with a single inhibitor: validation of a three-stage design” (J Med Chem, 2010).

The structures appear in SMILES notation. Calls of active or inactive are those of the source. The rule behind the calls is not given here.

Experiment [1] concerns the target T1, Anthranilate synthase component 1 (Salmonella typhimurium (strain LT2 / SGSC1412 / ATCC 700720)) (UniProt P00898).
T1 sequence (whole entry): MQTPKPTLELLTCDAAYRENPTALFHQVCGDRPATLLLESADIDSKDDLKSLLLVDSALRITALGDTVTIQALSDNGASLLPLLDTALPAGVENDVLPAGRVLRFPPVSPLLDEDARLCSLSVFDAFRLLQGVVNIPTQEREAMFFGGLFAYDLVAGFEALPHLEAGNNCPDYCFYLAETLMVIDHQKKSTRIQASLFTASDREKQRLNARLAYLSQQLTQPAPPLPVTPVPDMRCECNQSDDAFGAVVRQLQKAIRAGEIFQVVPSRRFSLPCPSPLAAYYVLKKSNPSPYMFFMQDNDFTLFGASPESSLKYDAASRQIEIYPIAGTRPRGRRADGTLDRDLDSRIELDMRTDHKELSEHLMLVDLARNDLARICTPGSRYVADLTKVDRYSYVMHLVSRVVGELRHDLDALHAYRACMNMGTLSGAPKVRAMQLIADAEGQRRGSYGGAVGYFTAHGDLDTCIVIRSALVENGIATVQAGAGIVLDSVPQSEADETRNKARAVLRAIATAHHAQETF
The experiment is described as follows: Mixed-type inhibition of Salmonella Typhimurium anthranilate synthase trpE expressed in Escherichia coli BL21(DE3) using chorismate as substrate by double reciprocal plot. As to conditions: Salmonella enterica subsp. enterica serovar Typhimurium. In short, it runs like this:
(§1)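 S. typhimurium anthranilate synthase partial complex (TrpE2TrpG2), 2.2 nM, in a fluorescence assay read at 390 nm emission, 313 nm excitation, 25 °C. Buffer: 100 mM phosphate pH 7.0, 20 mM L-glutamine, 5 mM MgCl2 (saturating). Reactions were started with enzyme. Inhibitor ranged 10 μM–8 mM; chorismate ranged 0.5–5 KM. Ki versus chorismate came from initial rates.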

Experiment [2] addresses T2, Isochorismate synthase EntC (Escherichia coli K-12, UniProt P0AEJ2).
T2 sequence (P0AEJ2 whole entry): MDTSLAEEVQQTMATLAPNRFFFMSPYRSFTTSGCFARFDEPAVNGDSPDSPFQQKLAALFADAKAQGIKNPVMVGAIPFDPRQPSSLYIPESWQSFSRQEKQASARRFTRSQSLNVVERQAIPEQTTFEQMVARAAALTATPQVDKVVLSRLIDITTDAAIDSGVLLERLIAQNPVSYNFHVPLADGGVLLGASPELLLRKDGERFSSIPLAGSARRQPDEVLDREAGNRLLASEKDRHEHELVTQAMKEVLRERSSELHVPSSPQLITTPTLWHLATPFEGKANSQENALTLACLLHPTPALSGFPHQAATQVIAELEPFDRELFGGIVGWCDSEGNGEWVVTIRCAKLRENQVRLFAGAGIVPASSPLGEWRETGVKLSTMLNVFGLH
Nature of the experiment: Inhibition of Escherichia coli K12 IS expressed in Escherichia coli BL21(DE3) by spectrophotometry. In short, it runs like this: (§2)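 Isochorismate synthase EntC (His-tagged, pET28a, BL21(DE3)) at 75 nM, coupled to excess EntB (2 μM) and 2 units LDH. Read-out was NADH oxidation at 340 nm, 25 °C. Buffer: 50 mM triethanolamine pH 7.8, 1 mM MgCl2 (saturating), 100 μM NADH. Inhibitor ranged 10 μM–8 mM; chorismate ranged 0.5–5 KM. Ki versus chorismate came from initial rates.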

Experiment [3] has as its target T3, Anthranilate synthase component 1 (Salmonella typhimurium (strain LT2 / SGSC1412 / ATCC 700720), UniProt P00898).
T3 sequence (P00898 whole entry): T1 sequence (whole entry)
The experiment is described as follows: Inhibition of Salmonella Typhimurium anthranilate synthase trpE:trpD […] coexpressing stop codon in trpD gene for encoding aminotransferase activity by spectrophotometry for enzyme-inhibitor complex. The arrangement: species or system Salmonella enterica subsp. enterica serovar Typhimurium.

Experiment [4] addresses T4, Isochorismate synthase EntC (Escherichia coli K-12) (UniProt P0AEJ2).
T4 sequence (whole entry): T2 sequence (P0AEJ2 whole entry)
Nature of the experiment: Competitive inhibition of Escherichia coli K12 IS expressed in Escherichia coli BL21(DE3) using chorismate as substrate by double reciprocal plot. In short, it runs like this: as §2

Experiment [5] deals with T4, Isochorismate synthase EntC (Escherichia coli K-12). Nature of the experiment: Noncompetitive inhibition of Escherichia coli K12 IS expressed in Escherichia coli BL21(DE3) by double reciprocal plot in presence of cofactor Mg2+. In short, it runs like this: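 IS (75 nM) in an EntB/LDH coupled assay, with NADH loss read at 340 nm, 25 °C. Buffer: 50 mM triethanolamine pH 7.8, 100 μM NADH. Chorismate was held saturating at 200 μM while Mg2+ was varied 5–500 μM. Inhibitor ranged 10 μM–8 mM; the inhibition pattern came from initial rates.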

The target in experiment [6] is T1, Anthranilate synthase component 1 (Salmonella typhimurium (strain LT2 / SGSC1412 / ATCC 700720)). The experiment is described as follows: Competitive inhibition of Salmonella Typhimurium anthranilate synthase trpE expressed in Escherichia coli BL21(DE3) by double reciprocal plot in presence of cofactor Mg2+. As to conditions: Salmonella enterica subsp. enterica serovar Typhimurium.

Experiment [7] deals with Aminodeoxychorismate synthase component 1 PabB (Escherichia coli K-12) (UniProt P05041). Nature of the experiment: Competitive inhibition of Escherichia coli K12 ADCS using chorismate as substrate by double reciprocal plot.
The target is the same in experiment [8]. Nature of the experiment: Competitive inhibition of Escherichia coli K12 ADCS by double reciprocal plot in presence of cofactor Mg2+.
The target of experiment [9] is Anthranilate synthase component 1 (Salmonella typhimurium (strain LT2 / SGSC1412 / ATCC 700720), UniProt P00898). The experiment is described as follows: Inhibition of Salmonella Typhimurium anthranilate synthase trpE:trpD […] coexpressing stop codon in trpD gene for encoding aminotransferase activity by spectrophotometry for enzyme-substrate-inhibitor complex. Details: species or system Salmonella enterica subsp. enterica serovar Typhimurium.

Experiment [10] concerns the target Aminodeoxychorismate synthase component 1 PabB (Escherichia coli K-12) (UniProt P05041). The experiment is described as follows: Noncompetitive inhibition of Escherichia coli K12 ADCS using chorismate as substrate by double reciprocal plot.
Experiment [11] deals with T1, Anthranilate synthase component 1 (Salmonella typhimurium (strain LT2 / SGSC1412 / ATCC 700720)). The experiment is described as follows: Noncompetitive inhibition of Salmonella Typhimurium anthranilate synthase trpE expressed in Escherichia coli BL21(DE3) using chorismate as substrate by double reciprocal plot. The note with it: Salmonella enterica subsp. enterica serovar Typhimurium. In short, it runs like this: as §1

Experiment [12] has as its target Aminodeoxychorismate synthase component 1 PabB (Escherichia coli K-12) (UniProt P05041). The experiment is described as follows: Noncompetitive inhibition of Escherichia coli K12 ADCS by double reciprocal plot in presence of cofactor Mg2+.

Aminodeoxychorismate synthase component 1 PabB (Escherichia coli K-12), sequence (P05041 whole entry, looked up): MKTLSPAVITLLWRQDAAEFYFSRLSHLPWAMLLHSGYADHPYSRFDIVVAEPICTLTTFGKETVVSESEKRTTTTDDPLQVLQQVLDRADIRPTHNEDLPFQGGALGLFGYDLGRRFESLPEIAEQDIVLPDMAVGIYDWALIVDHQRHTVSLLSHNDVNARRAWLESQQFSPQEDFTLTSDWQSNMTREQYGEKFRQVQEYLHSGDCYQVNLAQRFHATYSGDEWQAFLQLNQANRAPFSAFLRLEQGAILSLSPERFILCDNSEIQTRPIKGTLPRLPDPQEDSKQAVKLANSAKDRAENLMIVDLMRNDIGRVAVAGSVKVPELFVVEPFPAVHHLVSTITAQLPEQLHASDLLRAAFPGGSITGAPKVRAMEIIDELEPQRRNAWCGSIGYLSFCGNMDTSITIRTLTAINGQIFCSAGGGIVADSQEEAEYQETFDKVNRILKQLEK

On to `NC(=O)c1cccc(OCC(=O)O)c1`, for which the outcome in experiment [1], in experiment [4], in experiment [5], in experiment [6], in [7] and in experiment [8] was Active. The Ki was determined as 2600 µM in experiment [2], 760 µM in experiment [3] and 2600 µM in experiment [9].
For `Cc1ccc(C(=O)N[C@@H](CCCCNC(=O)c2cccc(OCC(=O)O)c2)C(=O)N[C@@H](Cc2cccc(Cl)c2)C(N)=O)c([N+](=O)[O-])c1O`, the outcome in [1], in experiment [4], in experiment [5], in [6], in experiment [7] and in experiment [8] was Active. The Ki stood at 210 µM in experiment [2], 20 µM in experiment [3] and 54 µM in experiment [9].
Regarding `Cc1ccc(C(=O)N[C@@H](C)C(=O)N[C@@H](Cc2cccc(Cl)c2)C(N)=O)c([N+](=O)[O-])c1O`, the Ki in [2] is 500 µM; in experiment [3] it was 200 µM. Further, the outcome in [10], in [11], in [12], in [4] and in experiment [5] was Active.
In the case of `Cc1ccc(C(=O)N[C@@H](CCCNC(=O)c2cccc(OCC(=O)O)c2)C(=O)N[C@@H](Cc2cccc(Cl)c2)C(N)=O)c([N+](=O)[O-])c1O`, the Ki in experiment [2] came out at 360 µM; in experiment [3] it was 41 µM. Further, the outcome in experiment [4], in [5], in [6] and in experiment [7] was Active.
Take `Cc1ccc(C(=O)N[C@@H](CCCCN)C(=O)N[C@@H](Cc2cccc(Cl)c2)C(N)=O)c([N+](=O)[O-])c1O`: the Ki in [2] is 790 µM; in experiment [3], 110 µM. For the same compound, the outcome in [10], in experiment [12], in [4] and in [5] was Active.
In the case of `NC(=O)C1(NC(=O)[C@H](CCCNC(=O)c2cccc(OCC(=O)O)c2)NC(=O)c2ncccc2C(=O)c2ccccc2)CCCCC1`, the result in experiment [1], in experiment [4], in experiment [5], in [6], in experiment [7] and in experiment [8] was Active. For the same compound, the values for the Ki in experiment [2], in experiment [3] and in experiment [9] were 430 µM, 490 µM and 1080 µM, respectively.
`NC(=O)C1(NC(=O)[C@H](CCCNC(=O)c2cccc(OCC(=O)O)c2)NC(=O)c2ccc(Oc3ccccc3)cc2)CCS(=O)(=O)CC1`: the result in [1], in [4], in experiment [5], in experiment [6], in [7] and in experiment [8] was Active. Also, the Ki was found to be 170 µM in experiment [2], 570 µM in [3] and 1020 µM in experiment [9].
Regarding `O=C(O)COc1cccc(C(=O)O)c1`, the result in [1], in experiment [4], in experiment [5], in experiment [6], in experiment [7] and in experiment [8] was Active. The values for the Ki in [2], in [3] and in experiment [9] were 1300 µM, 210 µM and 550 µM, respectively.
On to `CC(C(=O)N[C@@H](CCCNC(=O)c1cccc(OCC(=O)O)c1)C(=O)NCCc1cccc2c1oc1c(CCC(N)=O)cccc12)c1ccc([N+](=O)[O-])cc1` (stereo not given in full), for which the outcome in [1], in experiment [4], in experiment [5], in experiment [6], in experiment [7] and in [8] was Active. Further, the Ki worked out at 190 µM in experiment [2], 250 µM in experiment [3] and 110 µM in [9].
On to `Cc1ccc(C(=O)N[C@@H](CSCCCNC(=O)c2cccc(OCC(=O)O)c2)C(=O)N[C@@H](Cc2cccc(Cl)c2)C(N)=O)c([N+](=O)[O-])c1O`, for which the outcome in experiment [1], in experiment [4], in experiment [5], in experiment [6], in experiment [7] and in [8] was Active. Further, the Ki in experiment [2] was 150 µM; in experiment [3], 96 µM.
As for `Cc1ccc(C(=O)N[C@@H](CCCNC(=O)c2cccc(OCC(=O)O)c2)C(=O)N[C@@H](Cc2ccc(C#N)cc2)C(N)=O)c([N+](=O)[O-])c1O`, the result in [1], in [4], in experiment [5], in [6], in experiment [7] and in experiment [8] was Active. Further, the Ki in [2] turned out to be 260 µM; in experiment [3], 28 µM; in [9], 81 µM.
